# Published values from different studies.
# Compare with care: the assays were run in different laboratories.
SMILES,cell line,test,conditions,IC50
C=CC(=O)N1CCC[C@@H](n2nc(-c3ccc(Oc4ccccc4)cc3)c3c(N)ncnc32)C1,SU-DHL-6,"cell growth or viability, resazurin",72 h,> 0.5 µM
O=C(NS(=O)(=O)c1ccc(C(F)(F)F)cc1)c1cc2ccccc2n1Cc1ccc(Br)c2ccccc12,mouse BMDM,"IL-1β release, inhibitor, ELISA",LPS-stimulated,7.28 µM
Cc1cc2c(C(=O)O)cccc2n1-c1nc2c(c(NCc3ccccc3)n1)CCCN2,KMS-11,cell growth or viability,72 h,0.9 µM
Nc1ccccc1NC(=O)c1ccc(Cn2cnc3c(Nc4ccc(Br)cc4F)ncnc32)cc1,HEL,"cell growth or viability, MTT",72 h,17 µM
CN1C(=O)C(=O)c2cc3c(c4c2c1cc1ccccc14)OCO3,H69AR,"cell growth or viability, MTT",75 h,44.6 µM
OCc1ccc(-c2nn(Cc3ccncc3)c3cccnc23)o1,CC-LP-1,"cell growth or viability, ATP luminescence",,> 46 µM
O=C(NO)c1ccc(Cn2cnc3c(Nc4ccc(Cl)cc4)ncnc32)cc1,NB-4,"cell growth or viability, MTT",72 h,0.41 µM
CONC(=O)c1cccc2c1cc(C)n2-c1nc2c(c(NCc3ccccc3)n1)CCCN2,KMS-11,cell growth or viability,72 h,2.1 µM
Cc1cc(NS(=O)(=O)c2ccc(NC(=O)/C(C#N)=C/c3ccc(N4CCCCC4)cc3)cc2)no1,HSF,"cell growth or viability, MTT",48 h,> 200 µM
C(=N\Nc1cc(N/N=C/c2cccc3cccnc23)ncn1)/c1cccc2cccnc12,BGC-823,"cell growth or viability, MTT",48 h,26.8 µM
COc1cc(Cn2nc(-c3ccc(CO)o3)c3ccccc32)ccn1,CC-LP-1,"cell growth or viability, ATP luminescence",,> 46 µM
CCC(=CCc1c(O)cc2c(c1O)C(=O)C[C@@H](c1ccc(O)cc1)O2)CC,HeLa,"cell growth or viability, MTT",48 h,22.8 µM
CN(C)CCNC(=O)c1cccn2c(=O)c3cc4ccccc4cc3nc12,SNU-449,"cell growth or viability, imaging",72 h,36.3 µM
O=c1[nH]cc(F)c(=O)[nH]1,HSF,"cell growth or viability, MTT",48 h,76.9 µM
O=C(NO)c1ccc(Cn2cnc3c(Nc4cccc([N+](=O)[O-])c4)ncnc32)cc1,NB-4,"cell growth or viability, MTT",72 h,0.58 µM
CNC(=O)c1cc(Oc2ccc(NC(=O)Nc3ccc(Cl)c(C(F)(F)F)c3)cc2)ccn1,BGC-823,"cell growth or viability, MTT",48 h,6.08 µM
COc1cccc2c1C(=O)c1c(O)c3c(c(O)c1C2=O)C[C@@](O)(C(=O)CO)C[C@@H]3O[C@H]1C[C@H](N)[C@H](O)[C@H](C)O1,BGC-823,cell growth or viability,96 h,0.0818 µM
OCc1ccc(-c2nn(Cc3ccccn3)c3ccccc23)o1,CC-LP-1,"cell growth or viability, ATP luminescence",,> 46 µM
O=C(NO)c1ccc(Cn2cnc3c(Nc4ccc(F)c(Cl)c4)ncnc32)cc1,NB-4,"cell growth or viability, MTT",72 h,2.34 µM
OCc1ccc(-c2nn(Cc3ccncc3)c3ccccc23)o1,CC-LP-1,"cell growth or viability, ATP luminescence",,> 46 µM
COc1ccc(Nc2ncnc3c2ncn3Cc2ccc(C(=O)Nc3ccccc3N)cc2)cc1,HEL,"cell growth or viability, MTT",72 h,16.8 µM
O=C(CSc1nc2ccccc2s1)N/N=C/c1ccc(OCC(=O)Nc2cccc([N+](=O)[O-])c2)cc1,HEL 299,"cell growth or viability, MTS",72 h,> 100 µM
OCc1ccc(-c2nn(Cc3cccnc3)c3cccnc23)o1,CC-LP-1,"cell growth or viability, ATP luminescence",,> 46 µM
Cc1cc(NS(=O)(=O)c2ccc(NC(=O)/C(C#N)=C/c3ccc(N4CCOCC4)cc3)cc2)no1,HSF,"cell growth or viability, MTT",48 h,> 200 µM
CN(C)c1cccc2c(S(=O)(=O)NCCCCN=C=S)cccc12,HDFa,"cell growth or viability, MTT",24 h,28.4 µM
Nc1ccccc1NC(=O)c1ccc(Cn2cnc3c(Nc4ccc(Cl)cc4)ncnc32)cc1,HEL,"cell growth or viability, MTT",72 h,13 µM
C(=N\Nc1cc(N/N=C/c2ccc3ccccc3n2)ncn1)/c1ccc2ccccc2n1,BGC-823,"cell growth or viability, MTT",48 h,12.3 µM
NCc1ccc(-c2nn(Cc3ccncc3)c3ccccc23)o1,CC-LP-1,"cell growth or viability, ATP luminescence",,> 46 µM
O=C(NO)c1ccc(Cn2cnc3c(Nc4ccc(Br)cc4F)ncnc32)cc1,HEL,"cell growth or viability, MTT",72 h,2.46 µM
COc1cccc(Cn2nc(-c3ccc(CO)o3)c3ccccc32)c1,CC-LP-1,"cell growth or viability, ATP luminescence",,> 46 µM
COc1ccc(Nc2ncnc3c2ncn3Cc2ccc(C(=O)NO)cc2)cc1,NB-4,"cell growth or viability, MTT",72 h,0.87 µM
O=C(CSc1nc2ccccc2s1)N/N=C/c1ccc(OCC(=O)Nc2cccc(Cl)c2)cc1,HEL 299,"cell growth or viability, MTS",72 h,> 100 µM
OCc1ccc(-c2nn(Cc3ccccc3)c3ccccc23)o1,CC-LP-1,"cell growth or viability, ATP luminescence",,> 46 µM
COc1cc([C@@H]2c3cc4c(cc3[C@@H](O[C@@H]3O[C@@H]5CO[C@@H](C)O[C@H]5[C@H](O)[C@H]3O)[C@H]3COC(=O)[C@H]23)OCO4)cc(OC)c1O,HEL 299,"cell growth or viability, MTS",72 h,> 10 µM
CN1CCN(c2ccc(Nc3c4ccccc4nc4ccccc34)cc2)CC1,SNU-449,"cell growth or viability, imaging",72 h,4.68 µM
